Test results reported in paper PMC3379667 (Diabetes, 2012).
No end group written: not given here.

What was measured:
healthy humans = details: intravenous infusion of neurotensin alone; cited from earlier work
[1] = tested on: humans with NGT, IGT, or T2DM; test: Graded glucose infusion; format: in vivo, human; details: for increase of ISR iAUC during the first 40 min compared with albumin: P ≤0.0005; for increase of 240-min ISR iAUC/glucose iAUC compared with albumin: P ≤0.007 vs. albumin
Method in brief: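 Subjects fasted 10 h. Arterialized venous blood was drawn from a hand heated to 50–55°C. Glucose ≥120 mg/dL was lowered to 100–120 mg/dL with IV insulin (∼0.01 units/kg every 30 min), then held stable 20 min. Four blinded 240-min GGIs ≥2 weeks apart gave IV peptide or albumin (peptides 4 pmol·kg−1·min−1 in saline/1% albumin). Glucose measured by glucose oxidase; C-peptide by chemiluminescent immunometric assay; ISR by stochastic deconvolution; iAUCs; mixed-effects models, one-tailed t tests.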

[2] = tested on: humans with NGT, IGT, or T2DM; test: Symptomatic effects of peptide infusions; format: in vivo, human; details: all three groups; for subjects with mild diarrhea and/or loose stools: within several hours of the infusion
[3] = tested on: healthy individuals and persons with T2DM; details: iv infusion 4 pmol/kg/min, cited from earlier work
[4] = Plasma IR-GIP and IR-xenin levels during and after peptide infusion; format: in vivo; details: human, iv, 4 pmol ⋅ kg^−1 ⋅ min^−1
Method in brief: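 Peptides were infused IV at 4 pmol·kg−1·min−1 in saline with 1% albumin during the graded glucose infusion. Plasma IR-GIP was measured by total-GIP ELISA and IR-xenin by an in-house ELISA. IR-xenin half-life came from levels sampled after infusions stopped (n = 6).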

Compound: neurotensin
- change in blood pressure or plasma levels of glucose, insulin, or glucagon (healthy humans): no significant change

Compound: CC[C@H](C)[C@H](NC(=O)[C@H](CO)NC(=O)[C@H](Cc1ccc(O)cc1)NC(=O)[C@H](CC(=O)O)NC(=O)[C@H](CO)NC(=O)[C@@H](NC(=O)[C@H](Cc1ccccc1)NC(=O)[C@@H](NC(=O)CNC(=O)[C@H](CCC(=O)O)NC(=O)[C@H](C)NC(=O)[C@@H](N)Cc1ccc(O)cc1)[C@@H](C)O)[C@@H](C)CC)C(=O)N[C@@H](C)C(=O)N[C@@H](CCSC)C(=O)N[C@@H](CC(=O)O)C(=O)N[C@@H](CCCCN)C(=O)N[C@H](C(=O)N[C@@H](Cc1c[nH]cn1)C(=O)N[C@@H](CCC(N)=O)C(=O)N[C@@H](CCC(N)=O)C(=O)N[C@@H](CC(=O)O)C(=O)N[C@@H](Cc1ccccc1)C(=O)N[C@H](C(=O)N[C@@H](CC(N)=O)C(=O)N[C@@H](Cc1c[nH]c2ccccc12)C(=O)N[C@@H](CC(C)C)C(=O)N[C@@H](CC(C)C)C(=O)N[C@@H](C)C(=O)N[C@@H](CCC(N)=O)C(=O)N[C@@H](CCCCN)C(=O)NCC(=O)N[C@@H](CCCCN)C(=O)N[C@@H](CCCCN)C(=O)N[C@@H](CC(N)=O)C(=O)N[C@@H](CC(=O)O)C(=O)N[C@@H](Cc1c[nH]c2ccccc12)C(=O)N[C@@H](CCCCN)C(=O)N[C@@H](Cc1c[nH]cn1)C(=O)N[C@@H](CC(N)=O)C(=O)N[C@H](C(=O)N[C@H](C(=O)N[C@@H](CCC(N)=O)C(=O)O)[C@@H](C)O)[C@@H](C)CC)C(C)C)[C@@H](C)CC [GIP, glucose-dependent insulinotropic polypeptide]
- ISR iAUC during the first 40 min of the GGI ([1]; subjects with IGT, G+X vs GIP alone P = 0.002): 10,016 ± 1,524 pmol insulin secreted/40 min
- increase of ISR iAUC during the first 40 min compared with albumin ([1]; subjects with IGT): 6.1 fold
- increase of 240-min ISR iAUC/glucose iAUC compared with albumin ([1]; subjects with IGT): 1.5 fold
- time of peak early insulin secretory response (ISR) ([1]; subjects with IGT, time into the infusions): 20 min
- ISR iAUC during the first 40 min of the GGI ([1]; subjects with NGT, G+X vs GIP alone P = 0.048): 7,998 ± 1,263 pmol insulin secreted/40 min
- increase of ISR iAUC during the first 40 min compared with albumin ([1]; subjects with NGT): 4.6 fold
- increase of 240-min ISR iAUC/glucose iAUC compared with albumin ([1]; subjects with NGT): 1.7 fold
- time of peak early insulin secretory response (ISR) ([1]; subjects with NGT, time into the GGI): ≤ 10 min
- ISR iAUC during the first 40 min of the GGI ([1]; subjects with T2DM, G+X vs GIP alone P = 0.18): 10,062 ± 2,290 pmol insulin secreted/40 min
- increase of ISR iAUC during the first 40 min compared with albumin ([1]; subjects with T2DM): 8.7 fold
- increase of 240-min ISR iAUC/glucose iAUC compared with albumin ([1]; subjects with T2DM): 1.9 fold
- increase of resting heart rate [2]: ~8 bpm
- reduction of mean arterial blood pressure [2]: 10–15 mmHg
- subjects with mild diarrhea and/or loose stools [2]: 14%
- increase of insulin release during a hyperglycemic clamp ([3]; healthy individuals): approximately fourfold
- effect on insulin release during a hyperglycemic clamp ([3]; persons with T2DM): ineffective

Compound: MLTKFETKSARVKGLSFHPKRPWIL [xenin-25, Xenin-25]
- increase of resting heart rate [2]: no effect
- reduction of mean arterial blood pressure [2]: no effect
- subjects with mild diarrhea and/or loose stools [2]: 21%
- half-life [4]: 2.5 ± 0.3 min
